PolyA inh – polyadenylation inhibitors in yeast reporter cells, primary screen, luminescence, S. cerevisiae; S. cerevisiae SKY197-pL101 polyadenylation reporter, beta-gal luminescence; efflux-impaired pdr1/pdr3 knockout yeast; score 100 = 6 SD above DMSO; activity score, % at 12 µM; 0.02% of 300,000 active; AID 1875, 2009;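 active means lowest replicate activity score at least 50, where 100 means six control SD above control mean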;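 further: yeast exposed to compound for 9 h at 30 °C; higher score means more reporter readthrough which indicates perturbed polyadenylation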
A3A deaminase – APOBEC3A ssDNA deaminase inhibitors, primary screen, selectivity assay for APOBEC3G inhibitor project, biochemical, FAM/TAMRA oligo cleavage fluorescence; 0.41% of 330,000 active; AID 493011, 2011; recombinant A3A, FAM/TAMRA ssDNA deamination fluorescence; inhibition, % at 20 µM; DNA dC->dU-editing enzyme APOBEC-3A (Homo sapiens), P31941;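 active means at least 40% inhibition at 20 µM here, with at most 30% in a related deaminase screen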;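 further: plate controls were A3A with DMSO for no effect and wells lacking A3A enzyme for full effect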
Target sequence (P31941 whole entry, looked up): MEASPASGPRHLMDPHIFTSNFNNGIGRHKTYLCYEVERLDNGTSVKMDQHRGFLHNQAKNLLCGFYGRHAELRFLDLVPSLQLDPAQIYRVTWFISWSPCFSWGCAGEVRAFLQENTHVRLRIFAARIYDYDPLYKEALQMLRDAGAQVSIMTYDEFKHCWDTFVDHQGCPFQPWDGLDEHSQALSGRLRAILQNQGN
AHR activator – AHR activators, primary screen, cell-based, luminescence, luciferase reporter, human; AHR-responsive luciferase reporter cells; activation, % at 5 µM; 2.5% of 320,000 active; AID 2796, 2010; in the data active means activation above about 47%;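 further: 0% = vehicle wells and 100% = reference agonist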
Arrestin-AP2 inh – inhibitors of beta-arrestin/AP2 binding, primary screen, biochemical, GPCR trafficking, flow cytometry; beta-arrestin 1 C-terminal peptide binding to AP2 beta2-adaptin appendage (human); AID 504490, 2011; FITC-arrestin peptide / GST-AP2 beads; AP2 beta2 appendage carries R879A mutation; inhibition, % at 10 µM; 0.31% of 340,000 active;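 active means inhibition above a set limit, near 3 SD of compounds lacking own fluorescence, cut at about 54% in these data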;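 further: plate controls were DMSO wells for no effect and 5 µM unlabelled arrestin peptide for full effect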
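System: GST-AP2 R879A glutathione beads; medium: PBS, Tween 20 0.05%, BSA 0.1%; reagent: fluorescein-tagged arrestin peptide at 50 nM final; schedule: pre-incubation 12 min, peptide binding 1 h, room temperature; detection: flow cytometry, FL1 (488/535 nm); read-out: inhibition as reduced fluorescein signal on beads, percent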
A3G deaminase – APOBEC3G DNA deaminase inhibitors, primary screen, biochemical, fluorescence, single-stranded DNA substrate, uHTS | recombinant A3G, ssDNA deamination FAM/TAMRA fluorescence | DNA dC->dU-editing enzyme APOBEC-3G (Homo sapiens), Q9HC16 | 0.28% of 330,000 active | inhibition, % at 20 µM | AID 493012, 2011;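 active means inhibition of at least 40% at 20 µM, with no more than 30% in the related APOBEC3A deaminase screen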;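 further: plate controls were DMSO wells with A3G for no effect and wells lacking A3G enzyme for full effect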
UCH37 inh – inhibitors of human UCH37 deubiquitinase, primary screen, biochemical, Ub-AMC cleavage, fluorescence | inhibition, % (no concentration beside the values) | AID 588478, 2011 | purified proteasome/UCH37 | Ubiquitin carboxyl-terminal hydrolase isozyme L5 (Homo sapiens), Q9Y5K5 | 0.33% of 330,000 active;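 active means mean inhibition over replicate wells above about 20%, limit read from the data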;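 further: 0% = compound-free wells with enzyme and 100% = wells lacking proteasome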
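Schedule: 30 min plus 25 min, room temperature / Material: human UCH37 within purified proteasomes / Technique: AMC fluorescence intensity at 355/460 nm / Buffer or medium: pH 7.4 Tris-HCl (50 mM) with ovalbumin, ATP-MgCl2, DTT / Controls: wells without proteasome as full block, compound-free enzyme plus substrate as uninhibited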
AHR act confirm – AHR activators, confirmation, cell-based, luminescence, luciferase reporter, human | activation, % at 9 µM | 87% of 2,300 active | human cells, AHR-responsive luciferase reporter | shares compounds with AHR activator; in the data active means activation above about 49%;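 further: HepG2 hepatoma cells carrying a DRE-driven firefly luciferase reporter; 0% = vehicle wells and 100% = reference agonist wells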
PXR act counter – human PXR activators, counter-screen for AHR activator project, cell-based, luciferase luminescence. cell-based PXR reporter. activation, % at 11.6 µM. AID 434939, 2010. shares compounds with AHR activator. 88% of 2,300 active; in the data active means activation above about 11%;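 further: human hepatoma DPX-2 cells expressing full-length human PXR; 0% = DMSO and 100% = reference agonist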
Target sequence (O75469 whole entry, looked up): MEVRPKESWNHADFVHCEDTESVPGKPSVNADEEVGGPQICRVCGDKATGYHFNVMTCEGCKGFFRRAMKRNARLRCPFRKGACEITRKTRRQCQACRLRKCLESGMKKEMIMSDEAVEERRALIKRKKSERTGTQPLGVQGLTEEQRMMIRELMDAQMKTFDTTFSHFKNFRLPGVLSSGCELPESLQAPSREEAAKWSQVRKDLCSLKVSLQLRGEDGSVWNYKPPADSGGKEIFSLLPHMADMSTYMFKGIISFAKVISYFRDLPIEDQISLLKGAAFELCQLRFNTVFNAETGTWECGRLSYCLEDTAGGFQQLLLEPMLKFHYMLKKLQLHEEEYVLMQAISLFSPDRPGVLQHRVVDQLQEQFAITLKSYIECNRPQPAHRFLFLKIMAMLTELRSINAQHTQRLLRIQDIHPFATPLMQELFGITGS
* hit, by the source's call; . = no result shown. A selection: hits, their analogues and other compounds. The true share with any hit is near 3.4%.

SMILES	PolyA inh	A3A deaminase	AHR activator	Arrestin-AP2 inh	A3G deaminase	UCH37 inh	AHR act confirm	PXR act counter
C=CCc1ccccc1OCCOc1ccc([N+](=O)[O-])cc1/C=N/NC(N)=O	12.9	1.7	111.1*	-3.6	1.5	.	89.5*	34.8*
O=C(NNC(=O)c1sccc1-n1cccc1)c1cccc(Cl)c1	.	4.1	133.3*	5.4	5.1	-0.1	113.6*	100.5*
Nn1c(SCC(=O)NCCC2=CCCCC2)nnc1C1CCCCC1	-5.4	4.9	4.6	-1.2	-0.6	8.3	.	.
Cc1cccc(C(=O)ON=C2CCS(=O)(=O)c3sccc32)c1	.	.	.	.	.	3.9	.	.
COc1cc2c(cc1NC(=O)/C=C/c1cc(OC)c(OC)c(OC)c1)oc1ccccc12	8.5	6.7	88.0*	9.9	-2.5	-15.3	53.3*	10.4*
Cc1cc(C)n2nc(C(=O)Nc3c(C)nn(Cc4ccc(F)cc4)c3C)cc2n1	-2.7	12.1	-0.9	12.4	3.8	-10.0	.	.
Fc1ccccc1CNc1nc(-c2cccnc2)nc2ccccc12	-8.2	9.3	84.5*	-10.2	-5.7	2.0	23.6	102.7*
CCOc1ncccc1C(=O)Nc1ccc(Cl)cc1	-8.2	-0.3	117.1*	49.7	-8.5	0.9	121.6*	19.4*
Cn1ncc(Cl)c1C(=O)Nc1cccc(Cl)c1	3.6	-3.7	84.0*	7.8	-4.8	3.7	105.5*	23.4*
COc1ccc(-c2noc(-c3cc4ccccc4oc3=O)n2)cc1	6.6	1.3	-2.2	.	2.5	-3.9	.	.
COC(=O)NN=Cc1cc(Cl)cc(Cl)c1OCc1ccccc1F	.	.	.	.	.	5.6	.	.
CCSC1=N/C(=C\c2ccc3c(c2)OCO3)C(=O)S1	-4.8	0.6	0.8	-8.0	0.3	2.1	.	.
CCNC(=S)Nc1ccc(Cl)c([N+](=O)[O-])c1	10.3	-8.3	99.0*	20.8	-4.5	.	50.2*	17.6*
CC(=O)Nc1ccc(NC(=O)COC(=O)c2ccc(C)s2)cc1	10.2	5.7	2.8	9.0	-1.1	-1.1	.	.
O=C(NC1CCCCC1)C1Cc2ccccc2CN1S(=O)(=O)c1ccc(F)cc1 (stereo not drawn)	-15.6	4.8	-1.9	-1.6	3.3	4.4	.	.
CC(=O)c1cc(Cl)ccc1OC(=O)c1ccco1	2.2	-0.8	16.2	-11.1	-4.1	2.7	.	.
Fc1cccc2sc(Nc3nnc(-c4ccccc4)o3)nc12	-7.6	1.6	154.8*	-10.6	-5.1	-83.6	119.6*	22.5*
CCOC(=O)c1[nH]c2ccccc2c1NC(C)=O	-12.9	8.4	32.7	17.3	2.8	3.9	.	.
COc1ccc(NC(=O)c2cc(=O)[nH]c3ccccc23)cc1	3.9	-3.3	99.9*	5.7	-7.0	3.6	107.6*	20.2*
O=C(NNC(=O)c1c(F)cccc1F)c1sccc1-n1cccc1	-4.2	1.9	1.6	8.0	-5.6	3.7	.	.
CCNC(=S)NN=Cc1ccc(C(=O)O)cc1	.	.	.	.	.	6.0	.	.
O=C(OCc1cc(=O)n2c(n1)sc1ccccc12)c1ccc2c(=O)n3c(nc2c1)CCC3	2.4	21.6	2.8	-13.1	12.3	-7.5	.	.
COc1ccc(CC(=O)NN=Cc2cc(Br)cs2)cc1OC	.	.	.	.	.	2.3	.	.
Cc1ccc(/C=N/Nc2ccnc3cc(Cl)ccc23)c(C)c1	9.4	0.3	87.1*	3.5	-0.9	.	15.8	15.8*
CCOc1ccc(NC(=O)c2oc3ccccc3c2NC(=O)CC)cc1	-12.0	4.4	95.0*	.	3.6	.	57.9*	29.3*
SMILES	PolyA inh	A3A deaminase	AHR activator	Arrestin-AP2 inh	A3G deaminase	UCH37 inh	AHR act confirm	PXR act counter
CCCCCC(=O)Nc1nc(C)c(-c2csc(Nc3cc(OC)ccc3OC)n2)s1	-14.1	-2.9	84.3*	-5.5	-7.7	0.1	82.0*	72.6*
COc1ccccc1C=NNC(=O)CC(=O)NC1CCCCC1	.	.	.	.	.	0.1	.	.
COc1ccc(-c2cnc3ccccc3n2)cc1NC(=O)CNC(=O)c1ccccc1	0.6	-1.6	117.2*	6.3	-4.5	-67.0	35.2	42.3*
COCCOC(=O)c1[nH]c2c(c1C)C(=O)CC(c1ccccc1)C2 (stereo not drawn)	-6.5	0.4	114.7*	8.4	-5.5	3.6	56.1*	123.8*
CC(CCc1ccco1)=NNC(=O)CNc1cccc2ccccc12	.	.	.	.	.	-65.8	.	.
COc1ccc(OCC(=O)NN=C(C)c2ccc(-n3ccnc3)cc2)cc1	.	.	.	.	.	1.2	.	.
NNc1nc2c(-c3ccc(Cl)cc3)nnn2c2ccccc12	-1.7	-2.7	97.2*	-11.5	-16.7	-20.5	117.3*	16.1*
COc1ccc(C=Nn2cnnc2SCc2ccccc2)cc1	.	.	.	.	.	5.7	.	.
Nc1nc(-c2ccccc2)c(-c2ccccc2)s1	-3.4	0.1	4.0	1.7	-1.9	1.8	.	.
Cn1c(CNc2ccc(Cl)cc2)nc2ccccc21	-4.7	-3.2	87.0*	6.3	-4.8	1.8	139.3*	36.0*
COc1cccc(/C=C/c2ccc3cccc(O)c3n2)c1OC	-4.0	-2.5	81.4*	12.0	-6.3	.	65.0*	13.1*
COc1ccc(Nc2nc(-c3sc(C)nc3C)cs2)c(OC)c1	4.8	-1.6	0.0	31.9	-11.2	.	.	.
COc1ccc(Nc2nc(N)nc(CSc3nnc(N)s3)n2)cc1	-11.2	-2.4	112.3*	-2.4	-6.1	1.4	109.8*	15.4*
O=C(CCCCCNC(=O)c1ccccc1)N=Nc1c(O)[nH]c2c(Br)cc(Br)cc12	4.8	7.7	4.5	.	1.8	.	.	.
CCCC#Cc1ccc2c(c1)COc1c3ccccc3nn1-2	0.9	-4.4	109.2*	-0.8	-12.6	0.3	63.2*	-1.5
